Results as given in ChEMBL document CHEMBL1148328, “Synthesis and structure-activity relationships of parasiticidal thiosemicarbazone cysteine protease inhibitors against Plasmodium falciparum, Trypanosoma brucei, and Trypanosoma cruzi” (J Med Chem, 2004).
Values belong to the compound of their own block, whether it stands above or below them.

Legend:
Cruzipain = Cruzipain (Trypanosoma cruzi, UniProt P25779); test: Inhibition of cruzain from Trypanosoma cruzi
Summary of the method: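 Recombinant cruzain (2 nM) preincubated 5 min at room temperature with 0.5–10 μM inhibitor in 100 mM sodium acetate pH 5.5 with 5 mM DTT, 0.7% DMSO. Reaction started with Z-Phe-Arg-AMC at 20 μM final (Km 1 μM), followed by fluorescence at ex 355/em 460. IC50 read graphically from inhibition vs log[I], seven concentrations with at least two in the linear range.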

Falcipain 2 = molecular target: T1, Falcipain 2 (Plasmodium falciparum, UniProt Q9N6S8); test: Inhibition of falcipain2 from Plasmodium falciparum
T1 sequence (Q9N6S8 whole entry): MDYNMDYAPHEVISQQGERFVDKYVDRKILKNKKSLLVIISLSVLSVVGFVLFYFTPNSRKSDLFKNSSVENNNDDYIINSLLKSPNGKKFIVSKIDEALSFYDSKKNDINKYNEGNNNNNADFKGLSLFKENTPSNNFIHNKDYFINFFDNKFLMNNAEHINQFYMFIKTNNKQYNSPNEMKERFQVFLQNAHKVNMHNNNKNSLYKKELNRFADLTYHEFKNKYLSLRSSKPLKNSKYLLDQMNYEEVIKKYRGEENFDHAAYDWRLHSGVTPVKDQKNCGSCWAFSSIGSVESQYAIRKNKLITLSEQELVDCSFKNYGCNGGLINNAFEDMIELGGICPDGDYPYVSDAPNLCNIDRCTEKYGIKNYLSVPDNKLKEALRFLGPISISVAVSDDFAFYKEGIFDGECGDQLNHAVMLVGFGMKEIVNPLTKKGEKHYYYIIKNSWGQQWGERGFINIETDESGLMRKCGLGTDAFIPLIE
Summary of the method: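 Recombinant falcipain-2 preincubated 30 min at room temperature with inhibitor in 100 mM sodium acetate pH 5.5 with 10 mM DTT, DMSO at most 1%. Z-Leu-Arg-AMC then added to 25 μM final, and fluorescence monitored 15 min at room temperature. IC50 taken from plots of percent activity against compound concentration.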

Plasmodium falciparum = test: Effective inhibition of Plasmodium falciparum; assay type: functional; conditions: read-out: ED50 (the source's name)
Summary of the method: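 W2-strain parasites at 1% parasitemia and 2% hematocrit, run in duplicate. Inhibitor diluted from DMSO stocks in 1:5 steps to final 10 μM, 2000, 400, 80, 16 and 3.2 nM. Cultures kept 2 days at 37 °C, then washed and fixed in 1% formaldehyde/PBS. Parasitemia measured by flow cytometry with YOYO-1 DNA stain.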

Rhodesain = Rhodesain (Trypanosoma brucei rhodesiense, UniProt Q95PM0); test: Inhibition of rhodesain from Trypanosoma brucei rhodesiense
Summary of the method: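 Recombinant rhodesain (3 nM) preincubated 5 min at room temperature with 0.5–10 µM inhibitor in 100 mM sodium acetate pH 5.5, 5 mM DTT, 0.7% DMSO final. Z-Phe-Arg-AMC then added (20 µM final) and fluorescence rise followed at ex 355/em 460. IC50 read graphically from linear portion of inhibition vs log[I], seven concentrations, at least two in linear range.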

[1] = tested on: Trypanosoma brucei rhodesiense; test: Effective dose required to inhibit Trypanosoma brucei rhodesiense in culture; assay type: functional; conditions: read-out: ED50 (the source's name)
Summary of the method: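 T. b. rhodesiense grown at 37 °C, 5% CO2 in HMI-9 with 10% FBS and 10% Serum Plus, seeded at 10⁴ cells/mL. Inhibitor serially diluted directly in culture from the top concentration down to 1 nM. Exposure 48 h at 37 °C. Viability read as ATP content by CellTiter-Glo luminescence after 5 min shaking at room temperature, or by hemacytometer count.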

[2] = Survival of infected cells against Trypanosoma cruzi in days at a dose of 5 uM; Toxicity = None
[3] = Survival of infected cells against Trypanosoma cruzi in days at a dose of 5 uM; Toxicity = Toxic

Rhodesain, sequence (Q95PM0 whole entry): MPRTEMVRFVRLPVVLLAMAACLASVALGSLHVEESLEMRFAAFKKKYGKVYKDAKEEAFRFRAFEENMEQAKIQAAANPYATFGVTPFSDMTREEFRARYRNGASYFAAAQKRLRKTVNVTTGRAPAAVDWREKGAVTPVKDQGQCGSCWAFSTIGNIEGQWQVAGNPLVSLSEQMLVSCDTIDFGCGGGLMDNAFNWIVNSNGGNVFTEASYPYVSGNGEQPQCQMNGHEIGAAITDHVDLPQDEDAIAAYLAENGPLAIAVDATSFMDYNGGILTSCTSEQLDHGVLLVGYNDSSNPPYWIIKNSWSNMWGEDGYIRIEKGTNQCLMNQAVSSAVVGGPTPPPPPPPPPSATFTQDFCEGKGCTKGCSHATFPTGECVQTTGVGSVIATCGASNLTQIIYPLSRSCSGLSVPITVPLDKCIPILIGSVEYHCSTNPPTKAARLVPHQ
Cruzipain, sequence (P25779 whole entry): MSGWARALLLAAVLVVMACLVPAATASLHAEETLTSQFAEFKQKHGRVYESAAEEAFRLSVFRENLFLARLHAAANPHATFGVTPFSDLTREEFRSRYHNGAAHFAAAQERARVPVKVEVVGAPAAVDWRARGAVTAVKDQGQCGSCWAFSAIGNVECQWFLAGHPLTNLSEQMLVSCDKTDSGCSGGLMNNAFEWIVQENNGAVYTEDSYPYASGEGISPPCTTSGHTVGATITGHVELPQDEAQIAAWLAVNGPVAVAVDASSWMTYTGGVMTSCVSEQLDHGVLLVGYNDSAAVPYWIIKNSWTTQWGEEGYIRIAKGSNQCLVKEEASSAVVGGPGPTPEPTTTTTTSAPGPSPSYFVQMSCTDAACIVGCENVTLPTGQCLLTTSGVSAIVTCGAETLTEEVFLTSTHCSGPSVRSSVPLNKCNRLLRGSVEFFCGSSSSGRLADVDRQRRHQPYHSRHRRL

SMILES: C/C(=N\N=C(\N)S)c1ccc(Nc2ccccc2)cc1
IC50 (Cruzipain): > 20 µM
IC50 (Falcipain 2): > 20 µM
EC50 (Plasmodium falciparum): 9.9 µM
IC50 (Rhodesain): 18 µM
EC50 [1]: 4.5 µM
Survival [2]: 43 days

SMILES: C/C(=N\N=C(\N)S)c1cccc(-c2ccccc2)c1
IC50 (Cruzipain): 8 µM
IC50 (Rhodesain): 1.1 µM
EC50 [1]: 12 µM
Survival [2]: 43 days

SMILES: CS/C(S)=N/N=C(\C)c1cccc(Br)c1
IC50 (Cruzipain): > 20 µM
IC50 (Rhodesain): > 20 µM
EC50 [1]: 10 µM
Survival [3]: 7 days

SMILES: C/C(=N/N=C(/N)S)c1cccc(/C(C)=N/N=C(/N)S)c1
IC50 (Cruzipain): 5 µM
IC50 (Rhodesain): 0.33 µM
EC50 [1]: > 20 µM
Survival [2]: 5 days

SMILES: C/C(=N\N=C(/S)N1CCCCC1)c1cccc(Br)c1
IC50 (Cruzipain): 5 µM
IC50 (Rhodesain): 4 µM
EC50 [1]: 3 µM
Survival [2]: 5 days

SMILES: C/C(=N\N=C(\N)S)c1cccc(Oc2ccccc2)c1
IC50 (Cruzipain): 10 µM
IC50 (Rhodesain): 0.55 µM
EC50 [1]: 6 µM
Survival [3]: 27 days

SMILES: CCN(CC)/C(S)=N/N=C(\C)c1cccc(Br)c1
IC50 (Cruzipain): 5 µM
IC50 (Rhodesain): 1.8 µM
EC50 [1]: 3 µM
Survival [2]: 5 days

SMILES: C/C(=N\N=C(\N)S)c1ccc(Oc2ccccc2)cc1
IC50 (Cruzipain): 10 µM
IC50 (Rhodesain): 8 µM
EC50 [1]: 3 µM
Survival [3]: 28 days

SMILES: C/C(=N\N=C(\N)S)c1cccc(Nc2ccccc2)c1
IC50 (Cruzipain): > 20 µM
IC50 (Rhodesain): 0.8 µM
EC50 [1]: 8 µM
Survival [2]: 43 days

SMILES: C/C(=N\N=C(\N)S)c1ccc(-c2ccccc2)cc1
IC50 (Cruzipain): 5 µM
IC50 (Falcipain 2): 10 µM
EC50 (Plasmodium falciparum): > 20 µM
IC50 (Rhodesain): 0.09 µM
EC50 [1]: 10 µM
Survival [3]: 8 days

IC50 (Falcipain 2): > 20 µM
EC50 (Plasmodium falciparum): 0.03 µM
SMILES: C/C(=N/N=C(/N)S)c1cccc(/C(C)=N/N=C(/N)S)n1

SMILES: C/C(=N\N=C(/S)N1CCN(C)CC1)c1cccc(Br)c1
IC50 (Cruzipain): 5 µM
IC50 (Falcipain 2): > 20 µM
EC50 (Plasmodium falciparum): 4 µM
IC50 (Rhodesain): 4 µM
EC50 [1]: 2 µM
Survival [3]: 14 days

SMILES: C/C(=N\NC(N)=S)c1ccccn1
IC50 (Cruzipain): > 20 µM
IC50 (Falcipain 2): > 20 µM
EC50 (Plasmodium falciparum): 0.08 µM
IC50 (Rhodesain): > 20 µM
EC50 [1]: 4 µM
Survival [2]: 43 days

SMILES: CS/C(S)=N/N=C(\C)c1ccccn1
IC50 (Falcipain 2): > 20 µM
EC50 (Plasmodium falciparum): 0.03 µM
IC50 (Rhodesain): > 20 µM
EC50 [1]: 0.3 µM

SMILES: C/C(=N\N=C(\N)S)c1cccc(Br)c1
IC50 (Cruzipain): 0.06 µM
IC50 (Rhodesain): 0.05 µM
EC50 [1]: > 20 µM
Survival [2]: 43 days
